Activity calls are given as the source filed them. No cut-off for these calls is given here.
Assays:
[1] = biological target: T1, Proteasome Macropain subunit MB1 (Homo sapiens) (UniProt P28074); experiment: Inhibition of immunoproteasome chymotrypsin-like activity in human […] using Suc-LLVY-Glo as substrate pretreated for 2 hrs followed by substrate addition measured after 10 mins by luminescence assay; type: cell-based
T1 sequence (whole entry): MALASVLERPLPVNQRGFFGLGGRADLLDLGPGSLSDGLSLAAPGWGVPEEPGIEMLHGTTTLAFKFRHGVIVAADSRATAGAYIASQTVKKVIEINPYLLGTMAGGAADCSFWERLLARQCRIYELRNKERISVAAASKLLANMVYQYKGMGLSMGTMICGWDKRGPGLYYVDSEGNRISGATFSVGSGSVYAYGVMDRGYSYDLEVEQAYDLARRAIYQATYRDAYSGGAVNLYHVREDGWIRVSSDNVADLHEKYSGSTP
How it was run: (§1)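 Purified human 20S proteasome was used: constitutive enzyme from erythrocytes, immunoproteasome from PBMCs, each at 2.2 ng/µl. It was preincubated with inhibitor (0 to 10 µM) in 10 mM HEPES pH 7.3 for 2 h at 37 °C. An equal volume of luminogenic substrate was then added ([…], […], Suc-LLVY-Glo for β5), and luminescence was read 10 min later. Runs were in triplicate, and Ki-50 values were fitted and averaged.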

[2] = biological target: Proteasome Macropain subunit (Homo sapiens) (UniProt P49721); experiment: Inhibition of immunoproteasome trypsin-like activity in human […] using […] as substrate pretreated for 2 hrs followed by substrate addition measured after 10 mins by luminescence assay; type: cell-based; how it was run: as §1
Chain of Proteasome Macropain subunit (Homo sapiens) (P49721 whole entry): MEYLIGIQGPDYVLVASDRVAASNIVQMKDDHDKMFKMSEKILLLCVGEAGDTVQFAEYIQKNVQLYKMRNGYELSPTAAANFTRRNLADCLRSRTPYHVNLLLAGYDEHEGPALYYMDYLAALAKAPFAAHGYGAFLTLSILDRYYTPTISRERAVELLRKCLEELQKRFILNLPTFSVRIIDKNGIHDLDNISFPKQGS

Homo sapiens [3] = species: Homo sapiens; experiment: Cytotoxicity against human SK-N-BE(2)C cells assessed as reduction in cell viability after 24 hrs […]; type: functional, cell-based
[4] = biological target: Proteasome Macropain subunit (Homo sapiens) (UniProt P49721); experiment: Inhibition of 20s constitutive proteasome trypsin-like activity in human erythrocytes using […] as substrate pretreated for 2 hrs followed by substrate addition measured after 10 mins by luminescence assay; type: cell-based; how it was run: as §1
[5] = biological target: T1, Proteasome Macropain subunit MB1 (Homo sapiens); experiment: Inhibition of 20s constitutive proteasome chymotrypsin-like activity in human erythrocytes using Suc-LLVY-Glo as substrate pretreated for 2 hrs followed by substrate addition measured after 10 mins by luminescence assay; type: cell-based; how it was run: as §1
[6] = biological target: T2, Proteasome component C5 (Homo sapiens) (UniProt P20618); experiment: Inhibition of 20s constitutive proteasome caspase-like activity in human erythrocytes using […] as substrate pretreated for 2 hrs followed by substrate addition measured after 10 mins by luminescence assay; type: cell-based; how it was run: as §1
T2 sequence (whole entry): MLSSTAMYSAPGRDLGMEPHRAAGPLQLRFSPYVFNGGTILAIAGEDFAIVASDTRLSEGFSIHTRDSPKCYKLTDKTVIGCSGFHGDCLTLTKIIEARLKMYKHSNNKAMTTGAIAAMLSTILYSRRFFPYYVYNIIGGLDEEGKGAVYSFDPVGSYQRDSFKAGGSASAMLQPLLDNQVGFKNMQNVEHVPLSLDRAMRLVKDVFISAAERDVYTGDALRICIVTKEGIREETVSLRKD

[7] = biological target: T2, Proteasome component C5 (Homo sapiens); experiment: Inhibition of immunoproteasome caspase-like activity in human […] using […] as substrate pretreated for 2 hrs followed by substrate addition measured after 10 mins by luminescence assay; type: cell-based; how it was run: as §1
SK-N-SH [8] = experiment: Cytotoxicity against human SK-N-SH cells assessed as reduction in cell viability after 24 hrs […]; type: functional, cell-based
Homo sapiens [9] = species: Homo sapiens; experiment: Cytotoxicity against human MYCN2 cells assessed as reduction in cell viability after 24 hrs […]; type: functional, cell-based
[10] = biological target: T1, Proteasome Macropain subunit MB1 (Homo sapiens); experiment: Stimulation of immunoproteasome chymotrypsin-like activity in human […] at 1 uM using Suc-LLVY-Glo as substrate pretreated for 2 hrs followed by substrate addition measured after 10 mins by luminescence assay; type: cell-based
SK-N-SH [11] = experiment: Cytotoxicity against human SK-N-SH cells assessed as reduction in cell viability at 0.1 to 1 uM after 24 hrs […]; type: functional, cell-based
Homo sapiens [12] = species: Homo sapiens; experiment: Cytotoxicity against human MYCN2 cells assessed as reduction in cell viability at 0.1 to 1 uM after 24 hrs by […] assay; type: functional, cell-based
How it was run: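 Human neuroblastoma cells were plated overnight in RPMI with 10% heat-inactivated FBS, penicillin (100 U/ml) and streptomycin (100 µg/ml), at 37 C and 5% CO₂. They were exposed to inhibitor at 0.01, 0.1 and 1 µM for 24 h. Viability was read with MTS reagent as absorbance at 490 nm. Two independent experiments were run, each in triplicate wells (n=6), and results are expressed relative to untreated control cells.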

SK-N-SH [13] = experiment: Cytotoxicity against human SK-N-SH cells assessed as reduction in cell viability at 0.01 to 1 uM after 24 hrs […]; type: functional
[14] = Cytotoxicity against human MYCN2 cells assessed as reduction in cell viability at 0.01 to 1 uM after 24 hrs […]; type: functional

Question: Which results are given for `CCCCCCCCCCCCNC(=O)N[C@H](C(=O)N[C@H]1C[S+]([O-])CCNC(=O)/C=C/[C@H](C)NC1=O)C(C)C` (some centres undefined)?
Answer: inhibition [1]: inactive; inhibition [2]: inactive; Activity (Homo sapiens [3]): inactive; inhibition [4]: inactive; inhibition [5]: inactive; inhibition [6]: inactive; inhibition [7]: inactive; Activity (SK-N-SH [8]): inactive; Activity (Homo sapiens [9]): inactive

Question: What does the source list for `C[C@H]1/C=C/C(=O)NCCSC[C@H](NC(=O)c2cnccn2)C(=O)N1`?
Answer: inhibition [1]: inactive; inhibition [2]: inactive; Activity (Homo sapiens [3]): inactive; inhibition [4]: inactive; inhibition [5]: inactive; inhibition [6]: inactive; inhibition [7]: inactive; Activity (SK-N-SH [8]): inactive; Activity (Homo sapiens [9]): inactive

Question: For `CC(C)Cc1ccc([C@H](C)C(=O)N[C@H](C(=O)N[C@H]2CSCCNC(=O)/C=C/[C@H](C)NC2=O)C(C)C)cc1`, which Ki50 [1] is on record?
Answer: The Ki50 was greater than 10 µM.

Question: And the Activity [10]?
Answer: Its Activity is “Active”.

Question: And the Ki50 [2]?
Answer: Its Ki50 is 0.74 µM.

Question: What about the Ki50 [4] of the same compound?
Answer: Its Ki50 is 1.07 µM.

Question: And the Ki50 [6]?
Answer: Its Ki50 is greater than 10 µM.

Question: What about the Ki50 [7] of the same compound?
Answer: Its Ki50 is greater than 10 µM.

Question: What does the source list for `CC(C)C[C@H](NC(=O)[C@H](Cc1ccccc1)NC(=O)c1cnccn1)B(O)O`?
Answer: Ki50 [1]: 0.01 µM; Activity (SK-N-SH [11]): Active; Activity (Homo sapiens [12]): Active; Ki50 [6]: 0.02 µM; Ki50 [7]: 0.03 µM

Question: For `CC(C)[C@H](NC(=O)c1cnccn1)C(=O)N[C@H]1CSCCNC(=O)/C=C/[C@H](C)NC1=O`, which Ki50 [1] is on record?
Answer: The Ki50 was greater than 10 µM.

Question: And the Activity [10]?
Answer: The Activity was “Active”.

Question: And the Ki50 [2]?
Answer: Its Ki50 is 0.75 µM.

Question: And the Ki50 [4]?
Answer: Its Ki50 is 0.92 µM.

Question: What about the Ki50 [6] of the same compound?
Answer: The Ki50 was greater than 10 µM.

Question: And the Ki50 [7]?
Answer: Its Ki50 is greater than 10 µM.

Question: With `COc1ccc(C[C@H](NC(=O)[C@H](C)NC(=O)CN2CCOCC2)C(=O)N[C@@H](Cc2ccccc2)C(=O)[C@]2(C)CO2)cc1` as the compound, how does the Ki50 [1] read?
Answer: The Ki50 was 0.11 µM.

Question: What about the Ki50 [6] of the same compound?
Answer: Its Ki50 is 2.07 µM.

Question: And the Ki50 [7]?
Answer: The Ki50 was 1.32 µM.

Question: Which results are given for `CCCCCCCCCCCCNC(=O)N[C@H](C(=O)N[C@H]1CSCCNC(=O)/C=C/[C@H](C)NC1=O)C(C)C`?
Answer: Ki50 [1]: > 10 µM; Ki50 [2]: 1.39 µM; Activity (SK-N-SH [13]): 30 - 50%; Ki50 [4]: 1.76 µM; Ki50 [6]: > 10 µM; Activity [14]: 30 - 50%; Ki50 [7]: > 10 µM

Question: Which inhibition [1] does the source give for `C[C@H]1/C=C/C(=O)NCC[S+]([O-])C[C@H](NC(=O)c2cnccn2)C(=O)N1` (some centres undefined) here?
Answer: Its inhibition is “inactive”.

Question: What about the inhibition [2] of the same compound?
Answer: The inhibition was “inactive”.

Question: And the Activity (Homo sapiens [3])?
Answer: Its Activity is “inactive”.

Question: And the inhibition [4]?
Answer: Its inhibition is “inactive”.

Question: What about the inhibition [5] of the same compound?
Answer: The inhibition was “inactive”.

Question: What about the inhibition [6] of the same compound?
Answer: The inhibition was “inactive”.

Question: And the inhibition [7]?
Answer: Its inhibition is “inactive”.

Question: What about the Activity (SK-N-SH [8]) of the same compound?
Answer: The Activity was “inactive”.

Question: What about the Activity (Homo sapiens [9]) of the same compound?
Answer: The Activity was “inactive”.

— ChEMBL document CHEMBL4184191, “Immunoproteasome inhibition and bioactivity of thiasyrbactins” (2018)
